ChEMBL document CHEMBL5038583, “Highly Potent and Selective Butyrylcholinesterase Inhibitors for Cognitive Improvement and Neuroprotection” (J Med Chem, 2021)
pIC50: −log10 of the molar value. Activity calls are given as the source filed them. The rule behind the calls is not given here.

How the values were obtained:
Cholinesterase [1] = biological target: Cholinesterase (Equus caballus, UniProt P81908); experiment: Inhibition of equine serum BChE using butyrylthiocholine iodide as substrate preincubated for 5 mins followed by substrate addition and measured after 2 mins by DTNB-reagent based Ellman's method
Sequence of Cholinesterase (Equus caballus, UniProt P81908) (P81908 whole entry): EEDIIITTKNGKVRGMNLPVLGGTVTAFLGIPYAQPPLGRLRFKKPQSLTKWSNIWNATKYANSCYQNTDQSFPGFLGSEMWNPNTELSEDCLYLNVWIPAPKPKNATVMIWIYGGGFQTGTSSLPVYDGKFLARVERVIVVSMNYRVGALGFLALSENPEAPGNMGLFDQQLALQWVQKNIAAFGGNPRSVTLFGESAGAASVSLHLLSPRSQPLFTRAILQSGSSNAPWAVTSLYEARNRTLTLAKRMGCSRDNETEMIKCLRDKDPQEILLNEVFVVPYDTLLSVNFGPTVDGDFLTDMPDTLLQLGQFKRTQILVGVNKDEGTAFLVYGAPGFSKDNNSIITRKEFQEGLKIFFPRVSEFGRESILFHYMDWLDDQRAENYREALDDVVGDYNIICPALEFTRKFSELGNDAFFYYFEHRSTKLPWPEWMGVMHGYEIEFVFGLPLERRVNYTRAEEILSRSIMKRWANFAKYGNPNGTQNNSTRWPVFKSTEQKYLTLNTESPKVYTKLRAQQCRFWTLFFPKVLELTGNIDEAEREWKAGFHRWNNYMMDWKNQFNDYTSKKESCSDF

Cholinesterase [2] = biological target: Cholinesterase (Homo sapiens, UniProt P06276); experiment: Inhibition of human serum BChE using butyrylthiocholine iodide as substrate preincubated for 20 mins followed by substrate addition and measured after 2 mins by DTNB-reagent based Ellman's method
Sequence of Cholinesterase (Homo sapiens, UniProt P06276) (P06276 whole entry): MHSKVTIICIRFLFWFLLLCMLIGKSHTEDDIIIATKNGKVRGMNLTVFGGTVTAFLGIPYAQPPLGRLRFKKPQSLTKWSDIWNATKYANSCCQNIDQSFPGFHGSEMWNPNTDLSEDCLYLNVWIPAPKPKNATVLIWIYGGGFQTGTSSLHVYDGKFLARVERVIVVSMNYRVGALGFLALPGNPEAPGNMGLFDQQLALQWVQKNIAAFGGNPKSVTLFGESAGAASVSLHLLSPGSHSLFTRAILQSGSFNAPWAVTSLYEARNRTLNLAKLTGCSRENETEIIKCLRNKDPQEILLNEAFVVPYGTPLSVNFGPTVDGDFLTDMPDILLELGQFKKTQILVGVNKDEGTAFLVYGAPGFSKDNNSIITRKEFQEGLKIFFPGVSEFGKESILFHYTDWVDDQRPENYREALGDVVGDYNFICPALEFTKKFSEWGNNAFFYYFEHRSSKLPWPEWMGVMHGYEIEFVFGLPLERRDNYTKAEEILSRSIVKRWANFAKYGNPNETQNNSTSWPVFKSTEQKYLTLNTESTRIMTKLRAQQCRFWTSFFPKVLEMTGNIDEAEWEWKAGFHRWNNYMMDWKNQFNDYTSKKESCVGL
Outline: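 hBChE at 0.015 units/mL with DTNB in phosphate buffer pH 8.0, preincubated 20 min at room temperature with at least six concentrations (10⁻⁴−10⁻⁹). Butyrylthiocholine iodide (0.075 M solution) added; A412 read after 2 min at 25 °C. IC50 from % activity vs log concentration; triplicates in at least three runs.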

[3] = Toxicity in ICR mouse assessed as increase in body weight administered for 14 days and measured daily; details: in vivo, 15 mg/kg, 336 h
[4] = biological target: Cholinesterase (Equus caballus) (UniProt P81908); experiment: Inhibition of equine serum BChE at 10 uM using butyrylthiocholine iodide as substrate preincubated for 5 mins followed by substrate addition and measured after 2 mins by DTNB-reagent based Ellman's method relative to control; details: time 7.0 min
Sequence of Cholinesterase (Equus caballus) (P81908 whole entry): as the sequence (P81908 whole entry) above
Outline: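 Ellman method with equine BChE at 2.5 units/mL in pH 8.0 phosphate buffer with DTNB. Preincubation 5 min at room temperature, then butyrylthiocholine iodide (0.075 M solution) added; absorbance at 412 nm after 2 min. Ethanol sample gives 100% activity. Triplicates, at least three runs.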

[5] = Metabolic stability in human liver microsomes assessed as intrinsic clearance at 1 uM measured upto 45 mins in presence of NADPH by LC/MS/MS analysis; type: ADME, Microsome; details: read-out: CLH
Outline: (§1)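 Human liver microsomes 0.5 mg/mL, compound 1 μM final, NADPH 2 mM, at 37 °C. Reactions stopped at 0, 5, 15, 30 and 45 min with acetonitrile containing imipramine internal standard. LC/MS/MS quantitation relative to 0 min; initial rates used for t1/2 and intrinsic clearance; ketanserin as assay control. Mean of two independent experiments.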

BV-2 = experiment: Cytotoxicity against mouse BV-2 cells assessed as survival rate at 100 uM incubated for 24 hrs by MTT assay; type: functional
Outline: (§2)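 Cells seeded at 1 × 10⁴/well in DMEM with 10% FBS and left overnight, then given compound (DMSO stock diluted in DMEM) for 24 h at 37 °C. MTT added for 4 h, formazan dissolved in DMSO, absorbance read at 492 nm. Viability taken as OD treated/OD DMEM × 100%; IC50 from three independent experiments, mean SD.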

Mus musculus [6] = experiment: Anti-alzheimer activity in amyloid beta(1 to 42)-induced ICR mouse model of cognitive impairment assessed as reduction in escape latency time at 15 mg/kg, ig administered at days 2 to 14 by Morris water maze test; type: functional
Outline: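 Mouse model by icv oligomerized Aβ1-42 (10 μg/mouse, aggregated 24 h at 37 °C in saline) on day 1; 15 mg/kg ig on days 2−14, n = 8. Morris water maze training on days 9−13, probe trial day 14, escape latency and track recorded. Mean SD.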

L02 = experiment: Cytotoxicity against human L02 cells assessed as survival rate at 100 uM incubated for 24 hrs by MTT assay; type: functional; outline: as §2
SH-SY5Y = experiment: Cytotoxicity against human SH-SY5Y cells assessed as survival rate at 100 uM incubated for 24 hrs by MTT assay; type: functional; outline: as §2
PC-12 = experiment: Cytotoxicity against rat PC-12 cells assessed as survival rate at 10 uM incubated for 24 hrs by MTT assay; type: functional; outline: as §2
Mus musculus [7] = experiment: Anti-alzheimer activity in amyloid beta(1 to 42)-induced ICR mouse model of cognitive impairment assessed as enhanced alternation performance by measuring total number of arm entries at 15 mg/kg, ig administered at days 2 to 14 and measured on day 15 by Y-maze test; type: functional
Outline: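 Oligomerized Aβ1-42 (10 μg per mouse, icv) given on day 1; saline icv for sham. Dosing 15 mg/kg ig on days 2−14 (donepezil as positive control), n = 8. Spontaneous alternation read on day 15 in a three-arm grey PVC Y maze, arms at 120°. Mean SD.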

Mus musculus [8] = experiment: Antialzheimer activity in ICR mouse assessed as reduction in scopolamine-induced cognitive impairment at 30 mg/kg, ig administered for 10 consecutive days by Morris water maze test; type: functional, organism-based; details: time 10.0 day
Outline: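 Male ICR mice (8−10 weeks, 18−20 g), n = 8 per group. Compound at 15 or 30 mg/kg intragastric in DMSO/saline (10:90), given 30 min before scopolamine 3 mg/kg i.p., for 10 consecutive days; tacrine 15 mg/kg as reference. Morris water maze: 5 days of training, probe trial on day 6 with platform removed. Escape latency and trajectory recorded; mean ± SD.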

[9] = Acute toxicity in ICR mouse assessed as abnormal behaviour at 1 g/kg, ig administered […]; details: in vivo, po, 1000 mg/kg
Outline: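 Single dose of 1 g/kg given intragastrically on day 1 to overnight-fasted mice (15−18 g), suspended in 5% DMSO, 40% PEG 400, 55% saline. Male and female groups (n = 9), with vehicle controls. Death, daily behaviour and body mass followed over the next 2 weeks.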

[10] = Effective permeability of the compound in pH 7.4 PBS/EtOH (70:30) at 100 ug/ml incubated for 18 hrs by PAMPA-BBB assay; type: ADME; details: dose 100 µg/ml, read-out: Peff
Outline: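 PAMPA-BBB with porcine brain lipid in dodecane (20 mg/mL) on PVDF filter. Donor holds compound at 100 μg/mL final (from 5 mg/mL DMSO stock) in PBS pH 7.4/EtOH 70:30; acceptor holds the same buffer. Incubated 18 h at 25 °C; donor and acceptor concentrations by UV at five wavelengths. Four wells, at least three runs, nine permeability standards; mean ± SD.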

[11] = Metabolic stability in human liver microsomes assessed as half life at 1 uM measured upto 45 mins in presence of NADPH by LC/MS/MS analysis; type: ADME, Microsome; outline: as §1
[12] = Acute toxicity in ICR mouse assessed as animal death at […]; details: in vivo, po, 1000 mg/kg, 336 h
[13] = Hepatotoxicity in ICR mouse assessed as change in alanine aminotransferase activity at 1 g/kg, ig administered daily for 14 days measured upto 36 hrs post-administration; type: toxicity; details: in vivo, po, 1000 mg/kg, 336 h, time 14 day
Outline: (§3)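 Heparinized serum from ICR mice taken at 8, 22 and 36 h after oral compound or saline control; AST and ALT activities measured.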

[14] = Hepatotoxicity in ICR mouse assessed as change in aspartate aminotransferase activity at 1 g/kg, ig administered daily for 14 days measured upto 36 hrs post-administration; type: toxicity; details: in vivo, po, 1000 mg/kg, 336 h, time 14 day; outline: as §3
HepG2 = experiment: Cytotoxicity against human HepG2 cells assessed as survival rate at 100 uM incubated for 24 hrs by MTT assay; type: functional; outline: as §2
[15] = Hepatotoxicity in ICR mouse assessed as morphological changes in liver at 1 g/kg, ig administered daily for 14 days analysed after 22 hrs post-administration by hematoxylin and eosin staining based analysis; type: toxicity, tissue-based; details: in vivo, po, 1000 mg/kg, 336 h, time 14 day
Outline: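 Liver from male mice taken 22 h after compound or vehicle; hematoxylin−eosin staining, viewed at ×100.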

Mus musculus [16] = experiment: Anti-alzheimer activity in amyloid beta(1 to 42)-induced ICR mouse model of cognitive impairment assessed as simplification of trajectories at 15 mg/kg, ig administered at days 2 to 14 by Morris water maze test; type: functional, organism-based
Outline: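 ICR mice, n = 8 per group. Aggregated Aβ1-42 (5 mM DMSO stock incubated 24 h at 37 °C in saline at 2 mg/mL) given 10 μg per mouse icv on day 1; saline icv for sham. Compound 15 mg/kg intragastric on days 2−14; donepezil reference. Morris water maze training days 9−13, probe trial day 14; tracks recorded; mean ± SD.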

`Nc1nonc1-c1nc2ccccc2n1CC(=O)Nc1cccc(Br)c1` showed a pIC50 (Cholinesterase [1]) of 7.08 and a pIC50 (Cholinesterase [2]) of 6.67.
`CC(=O)Nc1cccc(NC(=O)Cn2c(-c3nonc3N)nc3ccccc32)c1` gave a pIC50 (Cholinesterase [1]) of 5.95.
In the case of `CC(=O)Nc1ccc(NC(=O)Cn2c(-c3nonc3N)nc3ccccc32)cc1`, the pIC50 (Cholinesterase [1]) was 5.18.
For `COc1cc2c(cc1OC)C(=O)C(CC1CCN(Cc3ccccc3)CC1)C2` (stereo not drawn) [DONEPEZIL], the Activity [3] was “Toxic”.
`Nc1nonc1-c1nc2ccccc2n1CC(=O)Nc1ccc2c(c1)OCO2` showed a pIC50 (Cholinesterase [1]) of 5.66.
`O=C(Cn1c(-c2ccccc2)nc2ccccc21)Nc1ccc2ncccc2c1` showed an inhibition [4] of less than 50%.
`Nc1ccccc1-c1nc2ccccc2n1CC(=O)Nc1ccc2ncccc2c1` showed an inhibition [4] of less than 50%.
Compound `Cc1cccc(NC(=O)Cn2c(-c3nonc3N)nc3ccccc32)c1C` has a pIC50 (Cholinesterase [1]) of 6.49.
For `Nc1nonc1-c1nc2ccccc2n1CCCCC(=O)Nc1ccc2ncccc2c1`, the inhibition [4] was less than 50%.
`N#Cc1cccc(NC(=O)Cn2c(-c3nonc3N)nc3ccccc32)c1` gave a pIC50 (Cholinesterase [1]) of 7.29 and a pIC50 (Cholinesterase [2]) of 6.60.
Work on `Cc1cc2nc(-c3nonc3N)n(CC(=O)Nc3cccc4ccccc34)c2cc1C` yielded a pIC50 (Cholinesterase [1]) of 6.97.
In the case of `Cc1cc2nc(-c3nonc3N)n(CC(=O)Nc3cnc4ccccc4c3)c2cc1C`, the pIC50 (Cholinesterase [1]) was 4.54.
`Nc1nonc1-c1nc2ccccc2n1CC(=O)Nc1ccc(Br)c2ccccc12` showed a pIC50 (Cholinesterase [1]) of 8.22, a CLint scaled at 1 µM [5] of 54 mL/min/kg and an Activity (BV-2) of 55.66%. The Activity (Mus musculus [6]) was “Active”, the Activity (L02) was 86.55% and the Activity (SH-SY5Y) was 62.37%. The Activity (PC-12) was 52.21%, the Activity (Mus musculus [7]) was “Active” and the pIC50 (Cholinesterase [2]) was 7.49. For the same compound, the Activity [3] was “Toxic”, the Activity (Mus musculus [8]) was “Active” and the Activity [9] was “Non-Toxic”. The Papp at 18 h, 100 ug/ml [10] was 11.7 ×10⁻⁶ cm/s, the half-life at 1 µM [11] was 32.2 min and the Activity [12] was “Non-Toxic”. For the same compound, the Activity [13] was “Non-Toxic”, the Activity [14] was “Non-Toxic” and the Activity (HepG2) was 73.24%. For the same compound, the Activity [15] was “Non-Toxic” and the Activity (Mus musculus [16]) was “Active”.
Work on `COc1cc(NC(=O)Cn2c(-c3nonc3N)nc3ccccc32)cc(OC)c1OC` yielded a pIC50 (Cholinesterase [1]) of 5.18.
`Nc1nonc1-c1nc2ccccc2n1CC(=O)Nc1ccc(Br)cc1` showed an inhibition [4] of less than 50%.
Compound `Nc1nonc1-c1nc2ccccc2n1CC(=O)Nc1cccc(Cl)c1` has a pIC50 (Cholinesterase [1]) of 7.48 and a pIC50 (Cholinesterase [2]) of 6.89.
For `Nc1nonc1-c1nc2ccccc2n1CC(=O)Nc1ccc2ccccc2n1`, the pIC50 (Cholinesterase [1]) was 6.29.
Compound `O=C(Cn1c(-c2ccoc2)nc2ccccc21)Nc1ccc2ncccc2c1` has an inhibition [4] of less than 50%.
`Cc1cccc(NC(=O)Cn2c(-c3nonc3N)nc3ccccc32)c1` gave a pIC50 (Cholinesterase [1]) of 6.63.
For `Nc1nonc1-c1nc2ccccc2n1CC(=O)Nc1ccc2ncccc2c1`, the pIC50 (Cholinesterase [1]) was 6.15.
In the case of `Nc1ccc(NC(=O)Cn2c(-c3nonc3N)nc3ccccc32)cc1`, the inhibition [4] was less than 50%.
